ChEMBL document CHEMBL5058577, “EUbOPEN Chemogenomics Library 2 (Multiplex)” (2022)

System: U2OS
Assay: Multiplex assay against U2OS
Type: toxicity, cell-based
Settings: human
Procedure, shortened: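 Live cells were stained at seeding with Hoechst33342, BioTracker Green Microtubule Cytoskeleton Dye, MitoTracker Red and Annexin V Alexa Fluor 680, then imaged on a CQ1 microscope at 37°C and 5% CO2 after compound addition. CellPathfinder machine-learning gating split cells into Hoechst high-intensity objects or normal cells. Normal cells were split into healthy, pyknosed or fragmented nuclei, and pyknosed cells into mitotic or apoptotic. Tubulin, mitochondrial-mass and membrane-permeability phenotypes are per cents of healthy-nucleus cells.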

[1] = 12 h, 1 µM, compound concentration 1 uM, replicate 1
[2] = 12 h, 1 µM, compound concentration 1 uM, replicate 2
[3] = 12 h, 10 µM, compound concentration 10 uM, replicate 1
[4] = 12 h, 10 µM, compound concentration 10 uM, replicate 2
[5] = 24 h, 1 µM, compound concentration 1 uM, replicate 1
[6] = 24 h, 1 µM, compound concentration 1 uM, replicate 2
[7] = 24 h, 10 µM, compound concentration 10 uM, replicate 1
[8] = 24 h, 10 µM, compound concentration 10 uM, replicate 2
[9] = 48 h, 1 µM, compound concentration 1 uM, replicate 1
[10] = 48 h, 1 µM, compound concentration 1 uM, replicate 2
[11] = 48 h, 10 µM, compound concentration 10 uM, replicate 1
[12] = 48 h, 10 µM, compound concentration 10 uM, replicate 2

O=C(CCCc1ccccc1)Nc1nc2ccccc2c(=O)s1
Population Apoptotic (%) [1]: 92% | Population Fragmented Nuclei (%) [1]: 26% | Population Healthy Nuclei (%) [1]: 64% | Population Hoechst High Intensity Objects (%) [1]: 2% | Population Membrane Permeable-Phenotype (%) [1]: 4% | Population Mitochondria Different-Phenotype (%) [1]: 2% | Population Mitotic Cells (%) [1]: 7% | Population Normal (%) [1]: 97% | Population Pyknosed Nuclei (%) [1]: 9% | Population Tubulin-Different-Phenotype (%) [1]: 1% | Total Cell Count [1]: 274 | Population Apoptotic (%) [2]: 55% | Population Fragmented Nuclei (%) [2]: 17% | Population Healthy Nuclei (%) [2]: 74% | Population Hoechst High Intensity Objects (%) [2]: 0% | Population Membrane Permeable-Phenotype (%) [2]: 7% | Population Mitochondria Different-Phenotype (%) [2]: 3% | Population Mitotic Cells (%) [2]: 44% | Population Normal (%) [2]: 100% | Population Pyknosed Nuclei (%) [2]: 7% | Population Tubulin-Different-Phenotype (%) [2]: 2% | Total Cell Count [2]: 113 | Population Apoptotic (%) [3]: 72% | Population Fragmented Nuclei (%) [3]: 31% | Population Healthy Nuclei (%) [3]: 58% | Population Hoechst High Intensity Objects (%) [3]: 2% | Population Membrane Permeable-Phenotype (%) [3]: 2% | Population Mitochondria Different-Phenotype (%) [3]: 0% | Population Mitotic Cells (%) [3]: 28% | Population Normal (%) [3]: 97% | Population Pyknosed Nuclei (%) [3]: 9% | Population Tubulin-Different-Phenotype (%) [3]: 1% | Total Cell Count [3]: 270 | Population Apoptotic (%) [4]: 100% | Population Fragmented Nuclei (%) [4]: 20% | Population Healthy Nuclei (%) [4]: 67% | Population Hoechst High Intensity Objects (%) [4]: 4% | Population Membrane Permeable-Phenotype (%) [4]: 7% | Population Mitochondria Different-Phenotype (%) [4]: 6% | Population Mitotic Cells (%) [4]: 0% | Population Normal (%) [4]: 95% | Population Pyknosed Nuclei (%) [4]: 11% | Population Tubulin-Different-Phenotype (%) [4]: 6% | Total Cell Count [4]: 101 | Population Apoptotic (%) [5]: 79% | Population Fragmented Nuclei (%) [5]: 22% | Population Healthy Nuclei (%) [5]: 68% | Population Hoechst High Intensity Objects (%) [5]: 1% | Population Membrane Permeable-Phenotype (%) [5]: 4% | Population Mitochondria Different-Phenotype (%) [5]: 2% | Population Mitotic Cells (%) [5]: 20% | Population Normal (%) [5]: 98% | Population Pyknosed Nuclei (%) [5]: 9% | Population Tubulin-Different-Phenotype (%) [5]: 2% | Total Cell Count [5]: 325 | Population Apoptotic (%) [6]: 84% | Population Fragmented Nuclei (%) [6]: 17% | Population Healthy Nuclei (%) [6]: 73% | Population Hoechst High Intensity Objects (%) [6]: 0% | Population Membrane Permeable-Phenotype (%) [6]: 8% | Population Mitotic Cells (%) [6]: 15% | Population Normal (%) [6]: 100% | Population Tubulin-Different-Phenotype (%) [6]: 3% | Total Cell Count [6]: 141 | Population Apoptotic (%) [7]: 86% | Population Fragmented Nuclei (%) [7]: 25% | Population Healthy Nuclei (%) [7]: 65% | Population Hoechst High Intensity Objects (%) [7]: 2% | Population Membrane Permeable-Phenotype (%) [7]: 5% | Population Mitochondria Different-Phenotype (%) [7]: 1% | Population Mitotic Cells (%) [7]: 13% | Population Normal (%) [7]: 97% | Population Pyknosed Nuclei (%) [7]: 9% | Population Tubulin-Different-Phenotype (%) [7]: 4% | Total Cell Count [7]: 319 | Population Apoptotic (%) [8]: 100% | Population Fragmented Nuclei (%) [8]: 19% | Population Healthy Nuclei (%) [8]: 71% | Population Hoechst High Intensity Objects (%) [8]: 1% | Population Membrane Permeable-Phenotype (%) [8]: 8% | Population Mitochondria Different-Phenotype (%) [8]: 2% | Population Mitotic Cells (%) [8]: 0% | Population Normal (%) [8]: 98% | Population Tubulin-Different-Phenotype (%) [8]: 3% | Total Cell Count [8]: 124 | Population Apoptotic (%) [9]: 91% | Population Fragmented Nuclei (%) [9]: 13% | Population Healthy Nuclei (%) [9]: 76% | Population Hoechst High Intensity Objects (%) [9]: 7% | Population Membrane Permeable-Phenotype (%) [9]: 3% | Population Mitochondria Different-Phenotype (%) [9]: 2% | Population Mitotic Cells (%) [9]: 8% | Population Normal (%) [9]: 92% | Population Pyknosed Nuclei (%) [9]: 9% | Population Tubulin-Different-Phenotype (%) [9]: 1% | Total Cell Count [9]: 394 | Population Apoptotic (%) [10]: 87% | Population Fragmented Nuclei (%) [10]: 19% | Population Healthy Nuclei (%) [10]: 71% | Population Hoechst High Intensity Objects (%) [10]: 5% | Population Mitochondria Different-Phenotype (%) [10]: 3% | Population Mitotic Cells (%) [10]: 12% | Population Normal (%) [10]: 94% | Population Pyknosed Nuclei (%) [10]: 8% | Population Tubulin-Different-Phenotype (%) [10]: 6% | Total Cell Count [10]: 192 | Population Apoptotic (%) [11]: 91% | Population Fragmented Nuclei (%) [11]: 20% | Population Healthy Nuclei (%) [11]: 70% | Population Hoechst High Intensity Objects (%) [11]: 2% | Population Membrane Permeable-Phenotype (%) [11]: 5% | Population Mitochondria Different-Phenotype (%) [11]: 0% | Population Mitotic Cells (%) [11]: 8% | Population Normal (%) [11]: 97% | Population Pyknosed Nuclei (%) [11]: 8% | Population Tubulin-Different-Phenotype (%) [11]: 3% | Total Cell Count [11]: 427 | Population Apoptotic (%) [12]: 95% | Population Fragmented Nuclei (%) [12]: 15% | Population Healthy Nuclei (%) [12]: 72% | Population Hoechst High Intensity Objects (%) [12]: 0% | Population Membrane Permeable-Phenotype (%) [12]: 9% | Population Mitochondria Different-Phenotype (%) [12]: 3% | Population Mitotic Cells (%) [12]: 4% | Population Normal (%) [12]: 99% | Population Pyknosed Nuclei (%) [12]: 12% | Population Tubulin-Different-Phenotype (%) [12]: 5% | Total Cell Count [12]: 175
